According to ChEMBL document CHEMBL1155549, “Sialic acid-mimic peptides as hemagglutinin inhibitors for anti-influenza therapy” (J Med Chem, 2010):
The source made the active and inactive calls. No cut-off for these calls is given here. Where a SMILES comes first, the peptide text is derived from it. The star is where a group is joined. Biotin = O=C1N[C@H]2[C@H](CS[C@H]2CCCCC(=O)*)N1; Stearoyl = CCCCCCCCCCCCCCCCCC(=O)*

Columns and labels:
[1] = target: Hemagglutinin (Influenza A virus (A/Puerto Rico/8/1934(H1N1)), UniProt P03452); assay: Binding affinity to Influenza A virus (A/Puerto Rico/8/34(H1N1)) hemagglutininin by phage ELISA
Chain of Hemagglutinin (Influenza A virus (A/Puerto Rico/8/1934(H1N1)), UniProt P03452) (P03452 18-342 limits assumed): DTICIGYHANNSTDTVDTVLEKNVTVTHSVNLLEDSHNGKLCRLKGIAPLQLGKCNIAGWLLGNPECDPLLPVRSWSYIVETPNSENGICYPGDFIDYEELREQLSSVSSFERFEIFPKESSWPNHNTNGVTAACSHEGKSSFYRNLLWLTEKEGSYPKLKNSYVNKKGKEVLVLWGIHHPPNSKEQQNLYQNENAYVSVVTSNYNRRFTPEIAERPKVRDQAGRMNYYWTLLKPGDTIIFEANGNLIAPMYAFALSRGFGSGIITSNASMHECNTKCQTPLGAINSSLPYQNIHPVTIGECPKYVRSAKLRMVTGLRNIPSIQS
Chain of Hemagglutinin (Influenza A virus (A/Puerto Rico/8/1934(H1N1)), UniProt P03452) (P03452 344-565 limits assumed): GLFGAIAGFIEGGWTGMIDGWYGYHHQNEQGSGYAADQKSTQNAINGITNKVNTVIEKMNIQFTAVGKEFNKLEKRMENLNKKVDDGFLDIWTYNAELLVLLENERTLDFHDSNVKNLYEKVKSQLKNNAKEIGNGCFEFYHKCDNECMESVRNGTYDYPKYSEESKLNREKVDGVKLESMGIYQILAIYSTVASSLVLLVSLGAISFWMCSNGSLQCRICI
Summary of the method: (§1)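 Wells coated with target (HA, WGA or anti-GM3 antibody) were blocked with 1% BSA/TBS. Phage in TBS was added for 2 h, washed with TBST and reblocked with 5% BSA/TBS. Detection used anti-fd antibody then peroxidase anti-rabbit IgG, 1 h each, with o-phenylenediamine read as ΔA at 492 nm, in triplicate. Phage concentration came from A260. Kd was from a linear plot of ΔA against phage concentration.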

[2] = Binding affinity to Influenza A virus (A/Wuhan/359/1995 (H3N2)) hemagglutininin by phage ELISA; summary of the method: as §1
[3] = Binding affinity to wheat germ agglutinin by phage ELISA; design: species or system Triticum aestivum; summary of the method: as §1
[4] = test system: Influenza A virus (A/New Caledonia/20/1999(H1N1)); assay: Binding affinity to Influenza A virus (A/New Caledonia/20/1999 (H1N1)) hemagglutininin by avidin-biotin peroxidase complex method
Summary of the method: (§2)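 HA was coated at 70 μg/mL overnight at 4 °C and blocked with 1% BSA/PBS. C-terminally biotinylated peptides (5-400 μM) were added for 2 h. After PBS washes, peroxidase-streptavidin was added for 1 h, and o-phenylenediamine colour was read as ΔA at 492 nm, in triplicate. Kd came from a Scatchard plot over 20-200 μM peptide.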

[5] = test system: Influenza A virus (A/Wyoming/03/2003(H3N2)); assay: Binding affinity to Influenza A virus (A/Wyoming/03/2003 (H3N2)) hemagglutininin by avidin-biotin peroxidase complex method; summary of the method: as §2
H3N2 subtype = assay: Antiviral activity against Influenza A virus (A/Aichi/2/1968(H3N2)) infected in MDCK cells after 48 hrs by plaque assay; type: functional, organism-based
Summary of the method: (§3)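 N-stearoyl peptides were serially diluted in PBS from a 2 mM stock and mixed with 50-200 pfu virus for 30 min at room temperature. The mixture was put on MDCK monolayers for 30 min at 37 °C under 5% CO2, then washed off. After 2 days, plaques were stained with crystal violet and counted. Inhibition was 100(1 - N/N0), n = 3, plotted against concentration.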

Influenza A virus = assay: Antiviral activity against Influenza A virus (A/Puerto Rico/8/34(H1N1)) infected in MDCK cells after 48 hrs by plaque assay; type: functional, organism-based; conditions: A/Puerto Rico/8/1934(H1N1); summary of the method: as §3

| Compound | IC50 (H3N2 subtype) [µM] | IC50 (Influenza A virus) [µM] | further results |
| --- | --- | --- | --- |
| CSCC[C@H](NC(=O)[C@@H](NC(=O)[C@@H]1CCCN1C(=O)[C@H](CO)NC(=O)[C@H](CC(C)C)NC(=O)[C@H](CCCN=C(N)N)NC(=O)[C@H](C)N)[C@@H](C)O)C(=O)N[C@H](C(=O)N[C@@H](Cc1cnc[nH]1)C(=O)N1CCC[C@H]1C(=O)N[C@@H](CC(N)=O)C(=O)NCC(=O)N[C@@H](C)C(=O)N[C@@H](CCC(N)=O)C(=O)N1CCC[C@H]1C(=O)O)C(C)C | – | – | Kd [1]: 0.0078 µM; Kd [2]: 0.0086 µM; Kd [3]: 0.016 µM |
| CSCC[C@H](NC(=O)[C@@H](NC(=O)[C@H](CCCNC(=N)N)NC(=O)[C@@H]1CCCN1C(=O)[C@H](CC(C)C)NC(=O)[C@H](C)NC(=O)[C@H](C)N)[C@H](C)O)C(=O)N[C@H](C(=O)N[C@@H](Cc1cnc[nH]1)C(=O)N1CCC[C@H]1C(=O)N[C@@H](CCCCN)C(=O)N1CCC[C@H]1C(=O)N[C@@H](C)C(=O)N[C@@H](CCC(N)=O)C(=O)N1CCC[C@H]1C(=O)N[C@@H](CCCCNC(=O)CCCC[C@@H]1SC[C@@H]2NC(=O)N[C@@H]21)C(N)=O)C(C)C | – | – | Activity [4]: inactive; Activity [5]: inactive |
| CSCC[C@H](NC(=O)[C@@H](NC(=O)[C@H](CCCNC(=N)N)NC(=O)[C@@H]1CCCN1C(=O)[C@H](C)NC(=O)[C@H](CCCNC(=N)N)NC(=O)[C@H](C)N)[C@@H](C)O)C(=O)N[C@H](C(=O)N[C@@H](Cc1cnc[nH]1)C(=O)N1CCC[C@H]1C(=O)N[C@@H](CCCCN)C(=O)N1CCC[C@H]1C(=O)N[C@@H](C)C(=O)N[C@@H](CCC(N)=O)C(=O)N1CCC[C@H]1C(=O)N[C@@H](CCCCNC(=O)CCCC[C@@H]1SC[C@@H]2NC(=O)N[C@@H]21)C(N)=O)C(C)C (H-ARAPRTMVHPKPAQPK(Biotin)-NH2) | – | – | Activity [4]: inactive; Activity [5]: inactive |
| CCCCCCCCCCCCCCCCCC(=O)N[C@@H](C)C(=O)N[C@@H](CCCNC(=N)N)C(=O)N[C@@H](CC(C)C)C(=O)N1CCC[C@H]1C(=O)N[C@@H](CCCNC(=N)N)C(N)=O (Stearoyl-ARLPR-NH2) | 1.9 | 1.6 | – |
| CCCCCCCCCCCCCCCCCC(=O)N[C@@H](C)C(=O)N[C@@H](CCCNC(=N)N)C(=O)N[C@@H](CC(C)C)C(=O)N1CCC[C@H]1C(=O)N[C@@H](CCCNC(=N)N)C(=O)N[C@@H](CC(N)=O)C(=O)N[C@@H](CCSC)C(=O)N[C@H](C(=O)N[C@@H](Cc1cnc[nH]1)C(=O)N[C@@H](Cc1cnc[nH]1)C(=O)N[C@@H](CCCCN)C(=O)N[C@H](C(=O)N[C@@H](C)C(=O)N[C@@H](CCC(N)=O)C(=O)N1CCC[C@H]1C(N)=O)[C@@H](C)O)C(C)C (Stearoyl-ARLPRNMVHHKTAQP-NH2) | 6.2 | 15 | – |
| CCCCCCCCCCCCCCCCCC(=O)N[C@@H](C)C(=O)N[C@@H](CCCNC(=N)N)C(=O)N[C@@H](CC(C)C)C(=O)N1CCC[C@H]1C(=O)N[C@@H](CCCNC(=N)N)C(=O)N[C@@H](CO)C(=O)N[C@@H](CCSC)C(=O)N[C@H](C(=O)N[C@@H](Cc1cnc[nH]1)C(=O)N[C@@H](Cc1cnc[nH]1)C(=O)N[C@@H](CCCCN)C(=O)N1CCC[C@H]1C(=O)N[C@@H](C)C(=O)N[C@@H](CCC(N)=O)C(=O)N1CCC[C@H]1C(N)=O)C(C)C (Stearoyl-ARLPRSMVHHKPAQP-NH2) | 8.9 | 22 | – |
| CCCCCCCCCCCCCCCCCC(=O)N[C@@H](C)C(=O)N[C@@H](CCCNC(=N)N)C(=O)N[C@@H](CC(C)C)C(=O)N1CCC[C@H]1C(=O)N[C@@H](CCCNC(=N)N)C(=O)N[C@H](C(=O)N[C@@H](CC(C)C)C(=O)N[C@H](C(=O)N[C@@H](Cc1cnc[nH]1)C(=O)N1CCC[C@H]1C(=O)N[C@@H](CCCCN)C(=O)N[C@@H](Cc1cnc[nH]1)C(=O)N[C@@H](C)C(=O)N[C@@H](CCC(N)=O)C(=O)N[C@@H](C)C(N)=O)C(C)C)[C@@H](C)O (Stearoyl-ARLPRTLVHPKHAQA-NH2) | 7.6 | 13.5 | – |
| CCCCCCCCCCCCCCCCCC(=O)N[C@@H](C)C(=O)N[C@@H](CCCNC(=N)N)C(=O)N[C@@H](CC(C)C)C(=O)N1CCC[C@H]1C(=O)N[C@@H](CCCNC(=N)N)C(=O)N[C@H](C(=O)N[C@@H](CCSC)C(=O)N[C@H](C(N)=O)C(C)C)[C@@H](C)O (Stearoyl-ARLPRTMV-NH2) | 3 | 4.2 | – |
| CCCCCCCCCCCCCCCCCC(=O)N[C@@H](C)C(=O)N[C@@H](CCCNC(=N)N)C(=O)N[C@@H](CC(C)C)C(=O)N1CCC[C@H]1C(=O)N[C@@H](CCCNC(=N)N)C(=O)N[C@H](C(=O)N[C@@H](CCSC)C(=O)N[C@H](C(=O)N[C@@H](Cc1cnc[nH]1)C(=O)N1CCC[C@H]1C(=O)N[C@@H](CCCCN)C(=O)N1CCC[C@H]1C(=O)N[C@@H](C)C(=O)N[C@@H](CCC(N)=O)C(=O)N1CCC[C@H]1C(N)=O)C(C)C)[C@@H](C)O (Stearoyl-ARLPRTMVHPKPAQP-NH2) | 11 | 15 | – |
| CCCCCCCCCCCCCCCCCC(=O)N[C@@H](C)C(=O)N[C@@H](CCCNC(=N)N)C(=O)N[C@@H](CC(C)C)C(=O)N1CCC[C@H]1C(=O)N[C@@H](CCCNC(=N)N)C(=O)N[C@H](C(=O)N[C@@H](CCSC)C(=O)N[C@H](C(=O)N[C@@H](Cc1cnc[nH]1)C(=O)N1CCC[C@H]1C(=O)N[C@@H](CCCCN)C(=O)N[C@H](C(=O)N[C@@H](C)C(=O)N[C@@H](Cc1cnc[nH]1)C(=O)N[C@@H](CCC(N)=O)C(N)=O)[C@@H](C)O)C(C)C)[C@@H](C)O (Stearoyl-ARLPRTMVHPKTAHQ-NH2) | 8 | 13 | – |
| CCCCCCCCCCCCCCCCCC(=O)N[C@@H](C)C(=O)N[C@@H](CCCNC(=N)N)C(=O)N[C@@H](CC(C)C)C(=O)N1CCC[C@H]1C(=O)N[C@@H](CCCNC(=N)N)C(=O)N[C@H](C(=O)N[C@@H](CCSC)C(=O)N[C@H](C(=O)N[C@@H](Cc1cnc[nH]1)C(=O)N[C@@H](CO)C(=O)N[C@@H](CCCCN)C(=O)N1CCC[C@H]1C(=O)N[C@@H](C)C(=O)N[C@@H](CCC(N)=O)C(=O)N1CCC[C@H]1C(=O)O)C(C)C)[C@@H](C)O (Stearoyl-ARLPRTMVHSKPAQP-OH) | 6.8 | 41 | – |
| CCCCCCCCCCCCCCCCCC(=O)N[C@@H](C)C(=O)N[C@@H](CCCNC(=N)N)C(=O)N[C@@H](CC(C)C)C(=O)N[C@@H](CO)C(=O)N1CCC[C@H]1C(=O)N[C@H](C(=O)N[C@@H](CCSC)C(=O)N[C@H](C(=O)N[C@@H](Cc1cnc[nH]1)C(=O)N1CCC[C@H]1C(=O)N[C@@H](CC(N)=O)C(=O)NCC(=O)N[C@@H](C)C(=O)N[C@@H](CCC(N)=O)C(=O)N1CCC[C@H]1C(N)=O)C(C)C)[C@@H](C)O (Stearoyl-ARLSPTMVHPNGAQP-NH2) | – | > 1000 | – |
| CCCCCCCCCCCCCCCCCC(=O)N[C@@H](CCCNC(=N)N)C(=O)N[C@H](C(=O)N[C@@H](CCSC)C(=O)N[C@H](C(=O)N[C@@H](Cc1cnc[nH]1)C(=O)N1CCC[C@H]1C(=O)N[C@@H](CCCCN)C(N)=O)C(C)C)[C@@H](C)O (Stearoyl-RTMVHPK-NH2) | 11 | > 100 | – |
| CCCCCCCCCCCCCCCCCC(=O)N[C@H](C(=O)N[C@@H](CCCNC(=N)N)C(=O)N[C@@H](CC(C)C)C(=O)N1CCC[C@H]1C(=O)N[C@@H](CCCNC(=N)N)C(=O)N[C@H](C(=O)N[C@@H](CCSC)C(=O)N[C@@H](CC(C)C)C(=O)N[C@@H](Cc1cnc[nH]1)C(=O)N[C@@H](Cc1cnc[nH]1)C(=O)N[C@@H](CCCCN)C(=O)N1CCC[C@H]1C(=O)N[C@@H](C)C(=O)N[C@@H](CCC(N)=O)C(=O)N[C@@H](C)C(N)=O)[C@@H](C)O)[C@@H](C)O (Stearoyl-TRLPRTMLHHKPAQA-NH2) | 10 | 5.1 | – |
| CCCCCCCCCCCCCCCCCC(=O)N[C@H](C(=O)N[C@@H](Cc1cnc[nH]1)C(=O)N1CCC[C@H]1C(=O)N[C@@H](CCCCN)C(=O)N1CCC[C@H]1C(=O)N[C@@H](C)C(=O)N[C@@H](CCC(N)=O)C(=O)N1CCC[C@H]1C(N)=O)C(C)C (Stearoyl-VHPKPAQP-NH2) | 59 | 10 | – |
| CCCCCCCCCCCCCCCCCC(=O)N[C@H](C(=O)N[C@@H](CCSC)C(=O)N[C@H](C(=O)N[C@@H](CCCNC(=N)N)C(=O)N1CCC[C@H]1C(=O)N[C@@H](CC(C)C)C(=O)N[C@@H](CCCNC(=N)N)C(=O)N[C@@H](C)C(N)=O)[C@@H](C)O)C(C)C (Stearoyl-VMTRPLRA-NH2) | > 100 | > 100 | – |
| H-EPYGFIAFSRAAHSP-OH | – | – | Kd [1]: 0.03 µM; Kd [2]: 0.02 µM; Kd [3]: 0.03 µM |
| H-GRPPDSVFRSRGWLS-OH | – | – | Kd [1]: 0.011 µM; Kd [2]: 0.0089 µM; Kd [3]: 0.02 µM |
| H-GRVPVFGLSPLFKVE-OH | – | – | Kd [1]: 0.0078 µM; Kd [2]: 0.016 µM; Kd [3]: 0.019 µM |
| H-IDIAFSSLALADISR-OH [IDIAFSSLALADISR] [listing 1 of 2 here] | – | – | Kd [1]: 0.019 µM |
| H-IDIAFSSLALADISR-OH [IDIAFSSLALADISR] [listing 2 of 2 here] | – | – | Kd [2]: 0.013 µM; Kd [3]: 0.03 µM |
